Compound activity as filed in PubChem.
TAAR1 agonist – agonists of human TAAR1; CHO RD-HGA16 TAAR1, Fluo-8 calcium fluorescence; vehicle wells 0%, saturating PEA agonist 100%; activation, % at 3 µM; 360,000 tested, 0.99% active; AID 624467;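 active = activation above the mean activation of all test compounds in the run plus 3 SD, cut at about 38% in these data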
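Repeats: no replicates (n 1) | Material: CHO-derived RD-HGA16 cells with stable Gα16 and human TAAR1 | Technique: Kinetic Fluo-8 calcium fluorescence | Schedule: 17-24 h seeding, 75 min 37 °C dye, 30 min RT | Evaluation: % activation from peak over basal fluorescence ratio, DMSO-to-PEA scaled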
OX1R antag-1 – human HCRTR1 antagonism; O43613; CHO/OX1R cells, Fluo-8 calcium fluorescence, orexin A; inhibition, % at 5 µM; 330,000 tested, 0.43% active; AID 434989;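 active = inhibition above its plate's threshold, mean inhibition of all tested compounds on the plate plus 3 SD, cut at about 37% in these data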;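 note: 0% = orexin A challenge wells and 100% = SB-334867-A antagonist wells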
CHO parental Ca – signal in parental CHO cells, OX1R antagonist counter-screen | 330,000 tested, 0.63% active | inhibition, % at 5.6 µM | parental CHO-K1, ATP-induced calcium, Fluo-8 fluorescence | AID 463079;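 active = inhibition above that plate's mean sample inhibition plus 3 SD, cut at about 26% in these data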;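 note: 0% = ATP-challenged DMSO wells and 100% = DMSO wells without ATP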
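material = parental CHO cells | also added = ATP as calcium-mobilizing challenge | dosing = single point at 5.6 µM | detection = intracellular calcium via Fluo-8 no-wash fluorescent dye | read-out = % inhibition | benchmarks = low control ATP plus DMSO, high control DMSO only | repeats = one well per compound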
TAAR1 antag – antagonists of human TAAR1 | Q96RJ0 | CHO RD-HGA16 TAAR1, Fluo-8 calcium fluorescence, antagonist | inhibition, % at 3 µM | 360,000 tested, 1.5% active;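 active = inhibition above a per-plate cutoff, the mean inhibition of test compounds on that plate plus 3 SD, cut at about 49% in these data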;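 note: 0% = DMSO plus EC80 beta-PEA response and 100% = DMSO alone without agonist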
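Material: CHO RD-HGA16 cells bearing hTAAR1; compound dosing: one-point dosing, 3 µM nominal final; schedule: dye loading 75 min at 37 °C, then 30 min room temperature; measured by: calcium fluorescence with Fluo-8; control set: vehicle and agonist controls; replication: n of 1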
OX1R antag-2 – antagonists of human orexin 1 receptor (OX1R). inhibition, % at 6.6 µM. OX1R-expressing cells, FRET antagonist read-out. O43613. 330,000 tested, 1.8% active; in the data active = inhibition mostly above about 38%, no sharp cut-off; inactive = mostly below about 40%;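 note: 0% = agonist challenge alone and 100% = reference antagonist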
GPR7 antagonist – antagonists of human GPR7 (neuropeptides B/W receptor 1); P48145; GPR7-expressing cells, fluorescence antagonist assay; inhibition, % at 4.4 µM; 290,000 tested, 1.1% active; AID 1861; in the data active = inhibition above about 16%, passing the limit was not always enough;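 note: cells stimulated with the agonist NPW; 0% = agonist with vehicle and 100% = vehicle without agonist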
Target sequence (P48145 whole entry, looked up): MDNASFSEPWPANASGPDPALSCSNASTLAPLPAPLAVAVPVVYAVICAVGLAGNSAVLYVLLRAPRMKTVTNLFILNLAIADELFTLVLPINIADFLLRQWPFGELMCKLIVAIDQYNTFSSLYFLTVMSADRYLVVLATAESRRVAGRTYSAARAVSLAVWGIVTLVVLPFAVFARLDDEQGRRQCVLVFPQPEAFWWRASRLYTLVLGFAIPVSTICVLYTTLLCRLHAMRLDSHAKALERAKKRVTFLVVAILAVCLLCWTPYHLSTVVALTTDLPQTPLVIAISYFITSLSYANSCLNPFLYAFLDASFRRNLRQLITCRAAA
TAAR1 nonsel count – nonselective antagonism, TAAR1 counter-screen; shares compounds with TAAR1 antag; counterscreen cell line, calcium fluorescence, antagonist mode; inhibition, % at 3 µM; 2,400 tested, 77% active; in the data active = inhibition above about 22%;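 note: CHO-Ga16 host cells stimulated with ATP at an EC80 level; 0% = agonist EC80 plus vehicle and 100% = vehicle without agonist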
TAAR1 ant conf – confirmation of human TAAR1 antagonists; shares compounds with TAAR1 antag; TAAR1-expressing cells, fluorescence antagonist read-out; inhibition, % at 3 µM; 2,400 tested, 40% active; AID 651785; in the data active = inhibition above about 49%;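 note: CHO-Ga16 host cells challenged with agonist PEA near its EC80; 0% = agonist at EC80 plus vehicle and 100% = vehicle with no agonist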
Ga16 ag counter – nonselective Ga16 agonism, counter-screen. shares compounds with TAAR1 antag. Ga16-expressing cells, calcium fluorescence, agonist counterscreen. activation, % at 3 µM. 2,400 tested, 18% active. AID 651953; in the data active = activation above about 12%;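 note: 0% = vehicle wells and 100% = saturating stimulus response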
TAAR1 ag counter – TAAR1 agonism, antagonist counter-screen; shares compounds with TAAR1 antag; hTAAR1 cell line, fluorescence activation, agonist mode; activation, % at 3 µM; 2,400 tested, 2% active; AID 651955; in the data active = activation above about 37%;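 note: CHO cells stably expressing TAAR1 with calcium dye readout; 0% = DMSO vehicle and 100% = full agonist response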
* hit, by the source's call. Compounds with a hit are over-represented: about 4.5% of the library has one in this group of screens.

Results for O=C(c1ccc(N2CCN(C(=O)c3cccc(F)c3)CC2)cc1)c1cccc(F)c1 ?
TAAR1 agonist: 4; OX1R antag-1: -9; CHO parental Ca: -4; TAAR1 antag: 53*; OX1R antag-2: 4; GPR7 antagonist: -2; TAAR1 nonsel count: 24*; TAAR1 ant conf: 34; Ga16 ag counter: 9; TAAR1 ag counter: 11

Results for O=C(CCC1CCCCC1)Nc1ccc(C(=O)c2ccncc2)cc1 ?
TAAR1 agonist: 7; OX1R antag-1: -4; CHO parental Ca: -4; TAAR1 antag: 66*; OX1R antag-2: 39; GPR7 antagonist: 2; TAAR1 nonsel count: 36*; TAAR1 ant conf: 56*; Ga16 ag counter: 11; TAAR1 ag counter: 11

What do the screens show for `COc1ccccc1NC(=O)c1ccc(NC(=O)COC(=O)c2ccc(O)cc2)cc1`?
TAAR1 agonist: 18; OX1R antag-1: -13; CHO parental Ca: -5; TAAR1 antag: 65*; OX1R antag-2: 3; TAAR1 nonsel count: 25*; TAAR1 ant conf: 41; Ga16 ag counter: 10; TAAR1 ag counter: 10

How did Cc1ccc(S(=O)(=O)N2CCC[C@H]2C(=O)Nc2ccc(F)cc2C)cc1 do in these assays?
TAAR1 agonist: -2; OX1R antag-1: 3; CHO parental Ca: -18; TAAR1 antag: -8; OX1R antag-2: 19

Results for COCCNC(=O)C1(C)CCCN(CC(=O)c2ccc(OC)cc2)C1 (stereo not drawn) ?
TAAR1 agonist: 2; TAAR1 antag: -6

What do the screens show for `Cc1ccc(NC(=O)c2nc[nH]c2C(=O)NCCCCCCNC(=O)c2[nH]cnc2C(=O)Nc2ccc(C)cc2)cc1`?
TAAR1 agonist: 3; OX1R antag-1: -8; CHO parental Ca: -5; TAAR1 antag: -7; OX1R antag-2: 2

Results for COc1ccc(C(=O)Nc2cccc(NC(=O)c3cccs3)c2)cc1OC ?
TAAR1 agonist: 16; OX1R antag-1: 2; CHO parental Ca: -13; TAAR1 antag: 62*; OX1R antag-2: 75*; GPR7 antagonist: -13; TAAR1 nonsel count: 26*; TAAR1 ant conf: 29; Ga16 ag counter: 7; TAAR1 ag counter: 3

How did CC1NS(=O)(=O)c2cc([N+](=O)[O-])ccc21 (stereo not drawn) do in these assays?
TAAR1 agonist: 2; TAAR1 antag: -2

What do the screens show for `CCCCOCC1CN(CCCC)S(=O)(=O)c2c(cccc2N2CCCCC2)O1` (stereo not drawn)?
TAAR1 agonist: -1; TAAR1 antag: -16

What do the screens show for `COc1ccccc1Nc1nnc(SCc2cc(=O)n3cc(C)ccc3n2)s1`?
TAAR1 agonist: 16; OX1R antag-1: -15; CHO parental Ca: -13; TAAR1 antag: 69*; OX1R antag-2: 19; GPR7 antagonist: -10; TAAR1 nonsel count: 30*; TAAR1 ant conf: 45; Ga16 ag counter: 9; TAAR1 ag counter: 7

Results for CCCn1c(SCC(=O)c2c(C)[nH]c(C)c2C(=O)OCC)nc2ccccc21 ?
TAAR1 agonist: 12; OX1R antag-1: -26; CHO parental Ca: -31; TAAR1 antag: 49*; OX1R antag-2: 26; GPR7 antagonist: -1; TAAR1 nonsel count: 18; TAAR1 ant conf: 34; Ga16 ag counter: 10; TAAR1 ag counter: 15

How did O=C(NCCCc1ccc(F)cc1)C1CCC(=O)N(CCN2CCOCC2)C1 (stereo not drawn) do in these assays?
TAAR1 agonist: 0; OX1R antag-1: -8; CHO parental Ca: -3; TAAR1 antag: -37; OX1R antag-2: 3; GPR7 antagonist: 0
